Laboratory results as given in article PMC11965407 (Translational Psychiatry, 2025).
“Also recorded” adds a separate entry of the source. Structures can show the parent of a compound that is named as a salt. Where two headings read alike, the source gives them in different places.

What was measured:
[1] = test system: neuronal Kv7; details: read-out: IC50, neuronal Kv7 inhibition; cited from earlier work
[2] = target: Kv7.2 D212A channel (Homo sapiens, UniProt O43526, D212A); test: Whole-cell patch-clamp of Kv7.2 D212A mutant channel; format: cell-based
[3] = target: T1, Kv7.2 channel (Homo sapiens, UniProt O43526); test: Single-channel recordings; format: cell-based
Procedure, shortened: (§1)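 Cell-attached single-channel recording was done at room temperature on transfected HEK293T cells. Pipettes (8–10 MΩ) held bath solution: NaCl 150, KCl 5, MgCl2 1, CaCl2 2, HEPES 10 mM, pH 7.4. Data were […] and filtered at 0.8–1 kHz. Patch potential of 0 mV was set from Vm = RMP − Vpipette, with RMP from current clamp. Open probability and conductance came from all-point amplitude histograms, with recordings before and after drug.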

[4] = target: Kv7.2 D212A/Kv7.3 heteromeric channels (Homo sapiens, UniProt O43525+O43526, D212A); test: Whole-cell patch-clamp of Kv7.2 D212A/Kv7.3 heteromeric channels; format: cell-based
[5] = test system: hippocampal neurons; format: cell-based, rat; details: for depolarizing shift of resting membrane potential (RMP): hippocampal neurons
[6] = target: Kv7.1 (Homo sapiens, UniProt P51787); test: Perforated whole-cell patch-clamp of Kv7.1 current in transfected HEK293T cells; format: cell-based
[7] = test system: GIRK1/2 channels; details: read-out: IC50, GIRK1/2 channels; cited from earlier work
[8] = test system: F304A Kv7.2 channel; test: Whole-cell patch-clamp of F304A Kv7.2 mutant in HEK293T cells; format: cell-based, human; details: 10 or 30 µM paroxetine, vs WT Kv7.2
Procedure, shortened: (§2)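 Alanine point mutants of human Kv7.2 were made by site-directed mutagenesis and verified by sequencing. Wild-type or mutant channels were expressed in HEK293T cells and recorded by perforated whole-cell patch clamp at room temperature. Currents were recorded before and after 10 or 30 µM test compound, and inhibition was normalized and compared with wild-type Kv7.2. n = 3–6.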

[9] = target: Kv7.4 (Homo sapiens, UniProt P56696); test: Perforated whole-cell patch-clamp of Kv7.4 current in transfected HEK293T cells; format: cell-based
[10] = target: Kv7.5 (Homo sapiens, UniProt Q9NR82); test: Perforated whole-cell patch-clamp of Kv7.5 current in transfected HEK293T cells; format: cell-based
Procedure, shortened: (§3)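 Human Kv7.2 or Kv7.5 cDNA in pcDNA3.1 was co-transfected with GFP into HEK293T cells using lipofectamine 2000 and recorded 24 h later. Recording used perforated patch (amphotericin B 250 μg/mL in pipette) with internal KCl 150, MgCl2 5, HEPES 10 mM, pH 7.4, and external NaCl 160, KCl 2.5, MgCl2 1, CaCl2 2, glucose 10, HEPES 20 mM, pH 7.4, at room temperature. IC50 came from a logistic fit, activation curves from Boltzmann fits, and τ values from single exponentials (activation 0 mV, deactivation −120 mV).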

[11] = target: F240A Kv7.2 channel (Homo sapiens, UniProt O43526, F240A); test: Whole-cell patch-clamp of F240A Kv7.2 mutant in HEK293T cells; format: cell-based; details: HEK-293T, read-out: inhibition of F240A Kv7.2 current
Procedure, shortened: as §2

[12] = target: F305A Kv7.2 channel (Homo sapiens, UniProt O43526, F305A); test: Whole-cell patch-clamp of F305A Kv7.2 mutant in HEK293T cells; format: cell-based; details: 10 or 30 µM paroxetine, vs WT Kv7.2
Procedure, shortened: as §2

[13] = target: W236A Kv7.2 channel (Homo sapiens, UniProt O43526, W236A); test: Whole-cell patch-clamp of W236A Kv7.2 mutant in HEK293T cells; format: cell-based; details: HEK-293T, read-out: inhibition of W236A Kv7.2 current
Procedure, shortened: as §2

[14] = test system: native M-current in hippocampal neurons; test: Native M-current recording in cultured hippocampal neurons; format: cell-based, rat; details: measured at −20 mV
[15] = daily dosage of 20 mg, patients with depression; cited from earlier work
[16] = target: Kv7.2/Kv7.3 single-channels (Homo sapiens, UniProt O43525+O43526); test: Single-channel recordings; format: cell-based; details: paroxetine 3 μΜ
Procedure, shortened: as §1

[17] = test system: Kv3.1 channels; details: read-out: IC50, Kv3.1 channels; cited from earlier work
[18] = target: L299A Kv7.2 channel (Homo sapiens, UniProt O43526, L299A); test: Whole-cell patch-clamp of L299A Kv7.2 mutant in HEK293T cells; format: cell-based; details: HEK-293T, read-out: inhibition of F299A Kv7.2 current
Procedure, shortened: as §2

[19] = target: Kv7.2/Kv7.3 channels (Homo sapiens, UniProt O43525+O43526); format: cell-based
Procedure, shortened: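 CHO cells stably expressing Kv7.2/Kv7.3 were grown in F12 with 10% FBS and 600 μg/mL G418. Cells were recorded by amphotericin B (250 μg/mL) perforated patch at room temperature. Internal was KCl 150, MgCl2 5, HEPES 10 mM, pH 7.4; external was NaCl 160, KCl 2.5, MgCl2 1, CaCl2 2, glucose 10, HEPES 20 mM, pH 7.4. Current was measured at 0 mV. Activation used −110 to 30 mV steps (10 mV increments) then 0 mV, with a Boltzmann fit. IC50 came from a logistic fit; τ from a single exponential.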

[20] = target: T1, Kv7.2 channel; test: Perforated whole-cell patch-clamp of Kv7.2 current in transfected HEK293T cells; format: cell-based
Procedure, shortened: as §3

[21] = test system: Kv7.1-Kv7.4 channels; details: read-out: IC50, inhibition of Kv7.1-Kv7.4 channels; cited from earlier work
[22] = test system: Kv7.5; details: read-out: IC50, inhibition of Kv7.5; cited from earlier work

Sequence of Kv7.4 (P56696 whole entry): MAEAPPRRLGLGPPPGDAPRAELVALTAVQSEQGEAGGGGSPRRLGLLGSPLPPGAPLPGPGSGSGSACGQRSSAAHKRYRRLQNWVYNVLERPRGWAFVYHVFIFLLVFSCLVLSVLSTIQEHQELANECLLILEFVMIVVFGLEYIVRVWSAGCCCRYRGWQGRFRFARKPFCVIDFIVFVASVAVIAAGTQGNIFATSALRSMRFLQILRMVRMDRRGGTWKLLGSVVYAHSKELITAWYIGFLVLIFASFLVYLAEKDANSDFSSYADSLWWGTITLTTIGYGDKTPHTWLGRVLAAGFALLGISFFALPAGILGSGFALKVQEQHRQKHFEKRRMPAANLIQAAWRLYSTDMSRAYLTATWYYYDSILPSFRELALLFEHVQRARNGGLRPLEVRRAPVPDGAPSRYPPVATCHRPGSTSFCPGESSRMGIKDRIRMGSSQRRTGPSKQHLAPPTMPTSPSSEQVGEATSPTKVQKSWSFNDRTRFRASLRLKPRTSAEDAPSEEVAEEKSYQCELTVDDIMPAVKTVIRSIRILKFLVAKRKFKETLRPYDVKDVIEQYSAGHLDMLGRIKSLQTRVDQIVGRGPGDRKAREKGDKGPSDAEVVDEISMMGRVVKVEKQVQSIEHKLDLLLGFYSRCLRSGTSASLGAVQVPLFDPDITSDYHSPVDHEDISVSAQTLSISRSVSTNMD
Sequence of Kv7.5 (Homo sapiens, UniProt Q9NR82) (Q9NR82 whole entry): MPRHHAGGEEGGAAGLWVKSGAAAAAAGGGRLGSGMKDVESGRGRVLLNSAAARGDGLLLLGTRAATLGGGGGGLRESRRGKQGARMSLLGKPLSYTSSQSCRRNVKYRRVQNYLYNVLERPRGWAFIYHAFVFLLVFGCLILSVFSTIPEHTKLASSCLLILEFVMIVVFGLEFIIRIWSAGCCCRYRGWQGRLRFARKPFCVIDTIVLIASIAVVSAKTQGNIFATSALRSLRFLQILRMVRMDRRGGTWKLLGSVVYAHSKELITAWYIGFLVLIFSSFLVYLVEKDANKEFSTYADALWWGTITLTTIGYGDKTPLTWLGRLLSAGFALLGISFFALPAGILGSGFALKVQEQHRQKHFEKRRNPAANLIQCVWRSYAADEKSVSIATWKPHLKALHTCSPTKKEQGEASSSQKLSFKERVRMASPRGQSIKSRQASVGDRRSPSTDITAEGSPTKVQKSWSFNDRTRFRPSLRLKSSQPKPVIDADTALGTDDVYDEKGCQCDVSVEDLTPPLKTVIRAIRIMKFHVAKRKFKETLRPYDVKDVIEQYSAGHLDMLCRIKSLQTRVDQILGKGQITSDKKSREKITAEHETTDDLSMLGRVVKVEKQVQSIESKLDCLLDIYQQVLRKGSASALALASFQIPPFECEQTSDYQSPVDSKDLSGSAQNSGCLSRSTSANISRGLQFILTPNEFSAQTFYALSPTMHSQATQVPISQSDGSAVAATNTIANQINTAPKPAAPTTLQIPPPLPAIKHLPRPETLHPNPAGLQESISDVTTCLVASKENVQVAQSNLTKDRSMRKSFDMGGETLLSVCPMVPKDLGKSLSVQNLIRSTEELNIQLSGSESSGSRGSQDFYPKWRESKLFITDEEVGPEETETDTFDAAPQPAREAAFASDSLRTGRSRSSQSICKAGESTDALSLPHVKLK
Sequence of Kv7.1 (P51787 whole entry): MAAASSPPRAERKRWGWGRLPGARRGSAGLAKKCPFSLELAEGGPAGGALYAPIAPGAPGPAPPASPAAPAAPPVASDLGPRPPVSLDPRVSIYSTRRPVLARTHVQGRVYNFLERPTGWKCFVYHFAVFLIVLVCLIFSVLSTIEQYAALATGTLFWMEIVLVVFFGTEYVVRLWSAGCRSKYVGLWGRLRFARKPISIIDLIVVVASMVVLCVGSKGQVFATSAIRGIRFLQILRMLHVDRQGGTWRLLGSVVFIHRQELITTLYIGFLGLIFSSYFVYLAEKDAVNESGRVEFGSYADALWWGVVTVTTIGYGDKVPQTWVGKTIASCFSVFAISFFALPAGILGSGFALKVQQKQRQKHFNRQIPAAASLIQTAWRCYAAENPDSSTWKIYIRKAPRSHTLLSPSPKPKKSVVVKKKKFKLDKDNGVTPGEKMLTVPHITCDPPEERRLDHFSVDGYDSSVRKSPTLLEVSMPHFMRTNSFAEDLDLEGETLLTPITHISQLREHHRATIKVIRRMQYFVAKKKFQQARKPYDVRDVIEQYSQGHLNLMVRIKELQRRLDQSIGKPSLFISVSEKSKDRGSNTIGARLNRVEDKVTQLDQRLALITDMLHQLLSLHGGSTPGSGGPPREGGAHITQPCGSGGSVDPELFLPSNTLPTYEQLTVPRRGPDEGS

CC[C@H](C(=O)Nc1ccccc1N1CCCC1)c1ccccc1 [ML252]
IC50 [1]: 1 to 6 µM

Fc1ccc([C@@H]2CCNC[C@H]2COc2ccc3c(c2)OCO3)cc1 [paroxetine, paroxetine hydrochloride]
IC50 [2]: 41 ± 5.6 µM
reduction of inhibitory effect by D212A mutation versus wild type ([2]; Kv7.2 D212A vs Kv7.2): approximately three-fold
Kv7.2 single-channel open probability ([3]; paroxetine 10 μM, 0 mV, cell-attached, control 0.19 ± 0.01): 0.09 ± 0.01
Kv7.2 single-channel conductance ([3]; paroxetine 10 μM, control 7.7 ± 0.4 pS): 7.7 ± 0.7 pS
IC50 [4]: 9.2 ± 1.3 µM
reduction of inhibitory effect by D212A mutation versus wild type ([4]; Kv7.2 D212A/Kv7.3 vs Kv7.2/Kv7.3): approximately three-fold
resting membrane potential after drug ([5]; 3 μΜ, from −57.2 ± 3.4 mV): −48.6 ± 2.4 mV
resting membrane potential after drug ([5]; 10 μΜ, from −62.2 ± 1.7 mV): −48.5 ± 2.0 mV
firing activity of hippocampal neurons in response to current injection ([5]; paroxetine at 3 and 10 μΜ): significantly increased
IC50 [6]: 71.8 ± 7.9 µM
V1/2 of Kv7.1 in presence of paroxetine ([6]; paroxetine 50 μM, control −3.2 ± 2.1 mV, P < 0.05): 4.6 ± 2.1 mV
τdeactivation (−120 mV) of Kv7.1 ([6]; paroxetine near its IC50, control 39.9 ± 3.3 ms): 27.9 ± 3.6 ms
IC50 [7]: 13.8 ± 2.9 µM
reduction of channel sensitivity to paroxetine by F304A mutation [8]: three-fold
V1/2 of Kv7.4 in presence of paroxetine ([9]; paroxetine 20 μM, control −14.4 ± 3.6 mV): −15.2 ± 4.3 mV
τdeactivation (−120 mV) of Kv7.4 ([9]; paroxetine, control 12.1 ± 1.3 ms): 10.9 ± 1.6 ms
τactivation (0 mV) of Kv7.4 ([9]; paroxetine, control 131.5 ± 23.6 ms): 131.3 ± 22.9 ms
IC50 [10]: 37.2 ± 5.2 µM
V1/2 of Kv7.5 in presence of paroxetine ([10]; paroxetine 20 μM, control −32.7 ± 5.7 mV): −33.6 ± 6.1 mV
τdeactivation (−120 mV) of Kv7.5 ([10]; paroxetine, control 36.7 ± 1.7 ms): 35.4 ± 5.0 ms
τactivation (0 mV) of Kv7.5 ([10]; paroxetine, control 77.4 ± 5.3 ms): 79.8 ± 17.6 ms
inhibition at 10 µM [11]: 46.9 ± 9.7%
effect of F305A mutation on paroxetine-mediated inhibition of Kv7.2 [12]: no notable effect; also recorded: does not significantly affect
inhibition at 10 µM [13]: 43.8 ± 6.8%
inhibition of M-current ([14]; 3 μΜ): 31.5 ± 4.6%
inhibition of M-current ([14]; 10 μΜ): 52.4 ± 2.0%
brain concentrations [15]: 2000 to 14000 nM
open probability of Kv7.2/Kv7.3 single-channels ([16]; 0 mV, cell-attached, control 0.28 ± 0.01): 0.13 ± 0.01
single-channel conductance of Kv7.2/Kv7.3 ([16]; control 10.9 ± 1.1 pS, not altered): 10.4 ± 0.9 pS
IC50 [17]: 9.4 ± 0.5 µM
inhibition at 10 µM [18]: 59.4 ± 10.4%
IC50 [19]: 3.6 ± 0.2 µM
inhibition at 3 µM ([19]; CHO, read-out: inhibition of Kv7.2/Kv7.3 currents recorded at 0 mV): 62.8 ± 6.5%
τdeactivation (−120 mV) of Kv7.2/Kv7.3 ([19]; paroxetine 3 μΜ, control 14.4 ± 1.1 ms): 12.6 ± 0.7 ms
τactivation (0 mV) of Kv7.2/Kv7.3 ([19]; paroxetine 3 μΜ, control 94.5 ± 11.0 ms): 112.8 ± 9.0 ms
V1/2 (half activation voltage) of Kv7.2/Kv7.3 in presence of paroxetine ([19]; paroxetine 3 μΜ, control −3.9 ± 1.2 mV, not significant): −7.5 ± 3.5 mV
IC50 [20]: 12.3 ± 6.5 µM
inhibition at 10 µM ([20]; HEK-293T, read-out: inhibition of WT Kv7.2 current): 56.6 ± 2.9%
τdeactivation (−120 mV) of Kv7.2 ([20]; paroxetine 10 μM, control 24.9 ± 10.0 ms): 18.6 ± 6.9 ms
τactivation (0 mV) of Kv7.2 ([20]; paroxetine 10 μM, control 132.6 ± 15.0 ms): 141.7 ± 15.8 ms
V1/2 of Kv7.2 in presence of paroxetine ([20]; paroxetine 10 μM, control −12.0 ± 0.8 mV): −9.1 ± 2.0 mV

O=C1c2ccccc2C(Cc2ccncc2)(Cc2ccncc2)c2ccccc21 [XE991]
Kv7.2 single-channel open probability ([3]; XE991 3 μΜ, control 0.21 ± 0.02): 0.05 ± 0.01
Kv7.2 single-channel conductance ([3]; XE991 3 μΜ, control 7.7 ± 0.8 pS): 8.0 ± 0.4 pS
firings in hippocampal neurons ([5]; 3 μM XE991, n = 6): increased firings
depolarizing shift of resting membrane potential (RMP) ([5]; 1 μΜ): 6.2 ± 2.2 mV
depolarizing shift of resting membrane potential (RMP) ([5]; 3 μΜ): 9.7 ± 1.2 mV
IC50 [21]: 1 to 5 µM
inhibition of M-current ([14]; 3 μΜ): 21.2 ± 2.0%
IC50 [22]: ~60 µM
inhibition of Kv7.2/Kv7.3 currents recorded at 0 mV ([19]; 3 μM, CHO cells, n = 5): 81.4 ± 1.5%
